Source: ChEMBL document CHEMBL2150981, “Discovery and optimization of benzotriazine di-N-oxides targeting replicating and nonreplicating Mycobacterium tuberculosis” (J Med Chem, 2012)
≈ marks a conversion by molar mass, not a printed value.

Legend:
Assay type in all cases: functional
[1] = tested on: Mycobacterium tuberculosis; test: Antitubercular activity against streptomycin-resistant Mycobacterium tuberculosis ATCC 35820 after 5 days by resazurin-based microplate assay; conditions: ATCC 35820, 120 h
Summary of the method: (§1)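 Mid-log cultures grown in 7H9 with glycerol, Tween-80 and ADC. Compounds in DMSO were tested two-fold from […] against ~10^5 CFU/mL, 37°C for 5 d. Resazurin was then added for a further 2 d, and fluorescence read at ex 530/em 590 with visual confirmation. MIC was the lowest concentration inhibiting 90% of growth. Final DMSO 0.625%; two-fold variation taken as assay error.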

[2] = tested on: Mycobacterium tuberculosis; test: Antitubercular activity against isoniazid-resistant Mycobacterium tuberculosis ATCC 35822 after 5 days by resazurin-based microplate assay; conditions: ATCC 35822, 120 h; summary of the method: as §1
[3] = tested on: Mycobacterium tuberculosis; test: Antitubercular activity against kanamycin-resistant Mycobacterium tuberculosis ATCC 35827 after 5 days by resazurin-based microplate assay; conditions: ATCC 35827, 120 h; summary of the method: as §1
[4] = tested on: Mycobacterium tuberculosis; test: Antitubercular activity against ethionamide-resistant Mycobacterium tuberculosis ATCC 35830 after 5 days by resazurin-based microplate assay; conditions: ATCC 35830, 120 h; summary of the method: as §1
[5] = tested on: Mycobacterium tuberculosis; test: Antitubercular activity against ethambutol-resistant Mycobacterium tuberculosis ATCC 35837 after 5 days by resazurin-based microplate assay; conditions: ATCC 35837, 120 h; summary of the method: as §1

Row | SMILES | MIC90 [1] [µg/mL] | MIC90 [2] [µg/mL] | MIC90 [3] [µg/mL] | MIC90 [4] [µg/mL] | MIC90 [5] [µg/mL]
1 | CCNc1n[n+]([O-])c2ccccc2[n+]1[O-] | 1.2 (≈ 5.82 µM) | 1.2 (≈ 5.82 µM) | 1.2 (≈ 5.82 µM) | 1.2 (≈ 5.82 µM) | 1.2 (≈ 5.82 µM)
2 | CC(C)(C)Nc1n[n+]([O-])c2ccccc2[n+]1[O-] | 1.2 (≈ 5.12 µM) | 2.5 (≈ 10.7 µM) | 2.5 (≈ 10.7 µM) | 1.2 (≈ 5.12 µM) | 2.5 (≈ 10.7 µM)
3 | CCNc1n[n+]([O-])c2cccc(C)c2[n+]1[O-] | 0.16 (≈ 0.727 µM) | 0.62 (≈ 2.82 µM) | 0.62 (≈ 2.82 µM) | 0.31 (≈ 1.41 µM) | 0.62 (≈ 2.82 µM)
4 | CCNc1n[n+]([O-])c2cc3c(cc2[n+]1[O-])CCC3 | 0.63 (≈ 2.56 µM) | 1.2 (≈ 4.87 µM) | 1.2 (≈ 4.87 µM) | 1.2 (≈ 4.87 µM) | 1.2 (≈ 4.87 µM)
5 | [O-][n+]1nc(NC2CCC2)[n+]([O-])c2cc3c(cc21)CCC3 | 0.31 (≈ 1.14 µM) | 1.2 (≈ 4.41 µM) | 1.2 (≈ 4.41 µM) | 0.62 (≈ 2.28 µM) | 0.62 (≈ 2.28 µM)
6 | CCNc1n[n+]([O-])c2cc(C)c(OC)cc2[n+]1[O-] | 1.2 (≈ 4.8 µM) | 1.2 (≈ 4.8 µM) | 1.2 (≈ 4.8 µM) | 1.2 (≈ 4.8 µM) | 1.2 (≈ 4.8 µM)
7 | [O-][n+]1nc(N2CCCC2)[n+]([O-])c2ccccc21 | 0.02 (≈ 0.0861 µM) | 0.31 (≈ 1.33 µM) | 0.31 (≈ 1.33 µM) | 0.31 (≈ 1.33 µM) | 0.31 (≈ 1.33 µM)
8 | [O-][n+]1nc(N2CCCC2)[n+]([O-])c2cc3c(cc21)CCC3 | 0.16 (≈ 0.588 µM) | 0.31 (≈ 1.14 µM) | 0.63 (≈ 2.31 µM) | 0.62 (≈ 2.28 µM) | 0.62 (≈ 2.28 µM)
9 | [O-][n+]1nc(N2CCCCC2)[n+]([O-])c2cc3c(cc21)CCC3 | 0.15 (≈ 0.524 µM) | 0.15 (≈ 0.524 µM) | 0.31 (≈ 1.08 µM) | 0.31 (≈ 1.08 µM) | 0.31 (≈ 1.08 µM)
10 | CN(C)c1n[n+]([O-])c2cc3c(cc2[n+]1[O-])CCC3 | < 0.07 | < 0.07 | 0.31 (≈ 1.26 µM) | 0.15 (≈ 0.609 µM) | 0.31 (≈ 1.26 µM)
11 | CN(Cc1ccccc1)c1n[n+]([O-])c2cc3c(cc2[n+]1[O-])CCC3 | < 0.07 | < 0.07 | 0.15 (≈ 0.465 µM) | 0.07 (≈ 0.217 µM) | 0.15 (≈ 0.465 µM)
12 | CN(CCc1ccccc1)c1n[n+]([O-])c2cc3c(cc2[n+]1[O-])CCC3 | < 0.07 | 0.07 (≈ 0.208 µM) | 0.15 (≈ 0.446 µM) | 0.15 (≈ 0.446 µM) | 0.31 (≈ 0.922 µM)
13 | CC1CCCCN1c1n[n+]([O-])c2cc3c(cc2[n+]1[O-])CCC3 (stereo not given) | 0.31 (≈ 1.03 µM) | 0.31 (≈ 1.03 µM) | 0.62 (≈ 2.06 µM) | 0.31 (≈ 1.03 µM) | 0.62 (≈ 2.06 µM)
